pIC50: −log10 of the molar value. Calls of active or inactive are those of the source. No cut-off for these calls is given here.

In series [1] the test system is MV4-11. Kind of series: Antitumor activity against human MV4-11 cells xenografted in BALB/c mouse assessed as tumor growth inhibition at 60 mg/kg,po QD for 28 days. The series is classed as functional. The settings on record: MV4-11, 672 h, time 28 day, read-out: TGI. In outline:
(§1)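 Single-agent efficacy in MV-4-11 AML mouse xenograft. Tumor volume (mm3) and percent body-weight change were tracked over the treatment days.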
(Xenograft models place foreign cells or tissue in a host animal.)

The nature of series [2]: AUC (0 to infinity) in mouse at 30 mg/kg,po. The series is classed as ADME, organism-based. Also on record: dose 30 mg/kg, route po. The conditions noted are these: in vivo.
Series [3] can be described thus: Toxicity in dog assessed as to mild to moderate hyperglycemia at 2 to 6 mg/kg,po QD consecutive for 14 days followed by 2 weeks recovery period. The series is classed as organism-based, Canis lupus familiaris. The conditions noted are these: in vivo, 336 h, dose 2-6 mg/kg, time 14 day. A digest of the protocol: (§2)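 Oral suspension given once daily for 14 consecutive days (rat 2, 6, 20 mg/kg; dog 2, 4, 6 mg/kg) in dose range-finding and GLP repeat-dose studies, GLP arms with an added 2-week recovery period; histopathology and clinical pathology findings recorded.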

A short description of series [4]: Cmax in human patient with progression lymphoma at 300 mg,po QD consecutively for 14 days. The series is classed as ADME. Also on record: time 14 day, dose 300 mg, route po. The settings on record: in vivo. In outline:
(§3)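 Phase I trial in patients with hematologic malignancies, oral dosing once daily with escalating cohorts; values are from the 300 mg dose on day 14. AUC0-24 was taken as exposure over 24 h. Apparent clearance was calculated as Dose/AUC0-24.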

Series [5] is described as follows: Unbound AUC in mouse at 30 mg/kg,po. The series is classed as ADME, organism-based. The conditions noted are these: in vivo.
In series [6] the test system is MV4-11. Kind of series: Antitumor activity against human MV4-11 cells xenografted in BALB/c mouse assessed as tumor growth inhibition at 30 mg/kg,po QD for 28 days. The series is classed as functional. The conditions noted are these: MV4-11, 672 h, time 28 day, read-out: TGI. In outline: as §1
In series [7] the target is T1, Transcription intermediary factor 1-alpha (Homo sapiens, UniProt O15164).
T1 sequence (O15164 whole entry): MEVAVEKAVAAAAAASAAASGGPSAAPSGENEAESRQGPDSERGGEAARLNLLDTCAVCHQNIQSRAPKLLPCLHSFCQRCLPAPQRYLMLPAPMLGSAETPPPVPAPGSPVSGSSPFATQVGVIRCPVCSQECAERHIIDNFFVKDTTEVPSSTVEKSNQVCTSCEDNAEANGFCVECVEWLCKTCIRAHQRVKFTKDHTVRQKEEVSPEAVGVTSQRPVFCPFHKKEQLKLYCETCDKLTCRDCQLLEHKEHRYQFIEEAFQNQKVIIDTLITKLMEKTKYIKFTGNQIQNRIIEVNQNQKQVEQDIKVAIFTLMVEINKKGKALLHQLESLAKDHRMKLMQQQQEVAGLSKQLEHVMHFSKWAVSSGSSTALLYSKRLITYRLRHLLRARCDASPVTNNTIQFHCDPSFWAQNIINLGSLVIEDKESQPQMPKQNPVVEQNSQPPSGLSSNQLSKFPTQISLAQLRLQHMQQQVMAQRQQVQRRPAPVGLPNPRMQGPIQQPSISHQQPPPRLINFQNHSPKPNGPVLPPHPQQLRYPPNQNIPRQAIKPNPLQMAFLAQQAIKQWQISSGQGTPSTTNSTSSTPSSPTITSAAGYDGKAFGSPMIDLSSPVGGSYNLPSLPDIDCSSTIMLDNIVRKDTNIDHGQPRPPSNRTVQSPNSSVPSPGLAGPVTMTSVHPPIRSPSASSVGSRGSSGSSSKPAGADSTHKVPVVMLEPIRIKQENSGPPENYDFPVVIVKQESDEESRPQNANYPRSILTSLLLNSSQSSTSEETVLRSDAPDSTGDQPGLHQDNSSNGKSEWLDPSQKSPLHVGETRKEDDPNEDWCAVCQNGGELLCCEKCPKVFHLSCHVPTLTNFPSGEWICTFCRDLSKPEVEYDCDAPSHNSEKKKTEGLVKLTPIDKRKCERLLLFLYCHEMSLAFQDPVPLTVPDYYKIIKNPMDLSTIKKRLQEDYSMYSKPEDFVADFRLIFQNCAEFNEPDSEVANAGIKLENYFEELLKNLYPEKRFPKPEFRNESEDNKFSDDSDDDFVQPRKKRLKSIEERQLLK
Briefly: Displacement of biotinylated JQ1 from TRIM24 bromodomain (unknown origin) incubated for 20 mins by AlphaLISA assay.

The nature of series [8]: Oral bioavailability in rat at 5 mg/kg. The series is classed as ADME, organism-based. The conditions noted are these: in vivo.
In series [9] the target is T2, Bromodomain-containing protein 9 (Homo sapiens, UniProt Q9H8M2).
T2 sequence (Q9H8M2 whole entry): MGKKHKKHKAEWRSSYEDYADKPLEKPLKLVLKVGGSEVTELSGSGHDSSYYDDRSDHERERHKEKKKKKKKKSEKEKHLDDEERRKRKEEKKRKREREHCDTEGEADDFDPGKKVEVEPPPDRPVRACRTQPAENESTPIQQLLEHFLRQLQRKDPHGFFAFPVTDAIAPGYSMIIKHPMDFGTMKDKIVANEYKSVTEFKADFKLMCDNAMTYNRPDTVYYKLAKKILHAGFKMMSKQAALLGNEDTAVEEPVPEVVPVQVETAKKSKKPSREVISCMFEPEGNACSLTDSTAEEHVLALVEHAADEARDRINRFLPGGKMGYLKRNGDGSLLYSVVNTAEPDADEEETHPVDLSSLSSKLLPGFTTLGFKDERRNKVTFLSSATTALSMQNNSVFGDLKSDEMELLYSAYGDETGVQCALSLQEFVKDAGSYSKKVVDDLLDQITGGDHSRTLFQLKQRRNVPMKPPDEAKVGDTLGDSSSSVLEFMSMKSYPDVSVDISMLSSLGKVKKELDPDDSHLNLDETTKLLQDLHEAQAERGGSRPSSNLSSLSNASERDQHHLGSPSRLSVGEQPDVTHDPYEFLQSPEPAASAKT
Briefly: Displacement of biotinylated JQ1 from BRD9 bromodomain (unknown origin) incubated for 20 mins by AlphaLISA assay. On the technique in general: In Alpha technology, singlet oxygen from a donor bead excites a nearby acceptor bead.

Series [10] can be described thus: Toxicity against BALB/c mouse plasma xenografted with human MV4-11 cells assessed as body weight loss at 30 mg/kg,po BID for 28 days. The series is classed as organism-based. The conditions noted are these: in vivo, 672 h, time 28 day. In outline: (§4)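 Body weight change (%) followed in MV-4-11 AML mouse xenograft during 28 days of oral single-agent dosing (30 mg/kg once or twice daily, 60 mg/kg once daily), vehicle PO BID as control.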

Series [11] can be described thus: Protein binding in mouse plasma. The conditions noted are these: read-out: PPB (converted). The series is classed as ADME, cell-free.
The subject of series [12] is MV4-11. Kind of series: In vivo inhibition of BRD4 in human MV4-11 cells xenografted in BALB/c mouse assessed as reduction in cellular MYC mRNA expression level in tumor at 15 mg/kg,sc BID and measured for 8 to 12 hrs by PCR anlaysis. The series is classed as functional, organism-based. The conditions noted are these: time 8-12 hrs. In outline:
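Pharmacodynamic study in MV-4-11 AML mouse xenograft. Dosing was 15 mg/kg subcutaneous twice daily. At 4, 8 and 12 h after the second dose, MYC mRNA was measured against vehicle, and compound levels were measured in plasma and tumor. Free plasma concentration was estimated alongside total levels.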

Series [13] in a line: AUC (0 to 24 hrs) in human patient with progression lymphoma at 300 mg,po QD and measured after 24 hrs. Further details: time 24 hrs, dose 300 mg, route po. The conditions noted are these: in vivo. The series is classed as ADME. In outline: as §3
A short description of series [14]: Protein binding in rat plasma. The series is classed as ADME, cell-free. The settings on record: read-out: PPB (converted).
Series [15] can be described thus: Toxicity in dog assessed as GI mucosal ulceration at 2 to 6 mg/kg,po QD consecutive for 14 days followed by 2 weeks recovery period. The series is classed as organism-based, Canis lupus familiaris. The settings on record: in vivo, 336 h, dose 2-6 mg/kg, time 14 day. In outline: as §2
Series [16] in a line: Toxicity against BALB/c mouse plasma xenografted with human MV4-11 cells assessed as body weight loss at 30 mg/kg,po QD for 28 days. The series is classed as organism-based. The conditions noted are these: in vivo, 672 h, time 28 day. A digest of the protocol: as §4

A word on the AUC(0-inf): it is the area under the concentration-time curve extrapolated to infinity. A high value points to more exposure. By Cmax is commonly meant the peak of the concentration-time curve. In general, pIC50 refers to the negative decadic logarithm of the IC50, by convention in mol/L. What is called bioavailability is the share of a dose that reaches the circulation, judged against a reference dose that is usually intravenous. A word on the AUC: it is the area under the concentration-time curve, a measure of exposure. Read a high AUC as more exposure. Consider `Cc1noc2c1-c1ccccc1C(c1ccc(Cl)cc1)=N[C@H]2CC(N)=O` [PELABRESIB], for which the inhibition in vivo at 60 mg/kg in [1] was 74%. For the same compound, in [2], the AUC(0-inf) came to 101 µM·h. Further, the Activity entry in [3] is reported as “Toxic”; in series [10] it was “Non-Toxic”; in series [15] it was “Toxic”; in series [16] it was “Non-Toxic”. The same compound came in with a Cmax in series [4] of 5.9 µM. For the same compound, in series [5], the fAUC stood at 3 µM·h. For the same compound, the inhibition in vivo at 30 mg/kg in series [6] came to 41%. In addition, the results for the pIC50 in series [7] and in series [9] were less than 4.70 and less than 4.10, respectively. For the same compound, the bioavailability in [8] was found to be 76%. For the same compound, the values for the fraction unbound in series [11] and in series [14] were 0.03 and 0.07, respectively. Moreover, the inhibition entry in series [12] is “inactive”. In addition, the AUC at 24 h in [13] came out at 49 µM·h.

(Values after ChEMBL document CHEMBL5252513, “Identification of a Benzoisoxazoloazepine Inhibitor (CPI-0610) of the Bromodomain and Extra-Terminal (BET) Family as a Candidate for Human Clinical Trials” (J Med Chem, 2016).)
